Screening results (PubChem)
T cruzi inh – blocks replication of Trypanosoma cruzi; T. cruzi beta-gal in NIH3T3, luminescence, 90 h; inhibition, % (concentration not given with the values); hit rate 1.4% among 300,000;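 active means mean inhibition across valid replicates above about 55%, limit read from the data; inconclusive means mean below that limit but half or more replicates reach it; inactive means mean below it, under half of replicates reach it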;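 further: signal also drops with host cell toxicity which is not excluded here; 0% = plate median of DMSO wells and 100% = zero luminescence signal; higher percent means less beta-gal luminescence so fewer parasites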
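compound dosing = single 50 nL compound addition per well in DMSO | material = NIH/3T3 host cells with β-galactosidase reporter T. cruzi | input = 5,000 host fibroblasts per well | timing = ≥90 h infection period, 3 h prior cell attachment | read-out basis = percent inhibition of parasite-derived β-gal signal | detection = GalScreen β-gal luminescence, detergent lysis, 60 min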
Beta cell apopt – blocks beta cell apoptosis; INS-1E cytokine-induced death, ATP luminescence, 48 h; percent of positive-control rescue, neutral wells zero; hit rate 0.8% among 300,000; protection from apoptosis, % (test concentration not listed);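 active means Every replicate reaches about 75%, or at least half do and their mean reaches it too, limit read from the data; inconclusive means At least half of replicates reach the limit but their mean does not; inactive means Under half of replicates reach the limit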;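 further: 0% = cytokine-treated negative control wells and 100% = positive control rescue; higher means more ATP so stronger rescue from cytokine killing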
CSC inhib – cancer stem cell inhibition | cancer stem cell-like cells viability, luminescence | inhibition, % at 7.5 µM | hit rate 1.1% among 300,000; in the data active means inhibition above about 75%; inconclusive means no clear call, values can overlap the other calls; tested in HMLE shEcad cells
PREPL inh – human PREPL enzyme inhibition | Q4J6C6 | recombinant PREPL, fluorescence polarization activity-based probe | inhibition, % at 5.96 µM | hit rate 0.68% among 320,000; in the data active means inhibition above about 43%;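 further: 0% = enzyme with DMSO and 100% = wells lacking enzyme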
Target sequence (Q4J6C6 whole entry, looked up): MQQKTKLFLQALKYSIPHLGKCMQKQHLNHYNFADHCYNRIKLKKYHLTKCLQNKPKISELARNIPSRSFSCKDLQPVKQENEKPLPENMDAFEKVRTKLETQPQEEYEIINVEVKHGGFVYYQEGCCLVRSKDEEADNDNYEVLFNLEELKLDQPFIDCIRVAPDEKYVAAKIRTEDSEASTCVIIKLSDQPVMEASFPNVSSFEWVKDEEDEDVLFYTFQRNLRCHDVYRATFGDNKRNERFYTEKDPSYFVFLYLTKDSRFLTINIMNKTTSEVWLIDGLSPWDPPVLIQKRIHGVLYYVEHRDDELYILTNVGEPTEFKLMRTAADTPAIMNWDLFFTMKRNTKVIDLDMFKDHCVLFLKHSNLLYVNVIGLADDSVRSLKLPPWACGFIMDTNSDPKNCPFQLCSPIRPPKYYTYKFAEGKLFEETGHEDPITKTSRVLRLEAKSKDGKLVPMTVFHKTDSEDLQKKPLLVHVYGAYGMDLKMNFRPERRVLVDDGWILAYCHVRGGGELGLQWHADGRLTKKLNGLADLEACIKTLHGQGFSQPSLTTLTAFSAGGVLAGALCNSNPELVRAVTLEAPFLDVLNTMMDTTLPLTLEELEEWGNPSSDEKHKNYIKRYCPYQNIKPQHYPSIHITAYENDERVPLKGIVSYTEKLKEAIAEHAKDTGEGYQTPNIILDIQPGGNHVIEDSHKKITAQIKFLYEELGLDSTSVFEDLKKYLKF
GRIN3A LBD mod – NR3A (human) ligand-binding domain modulation; NR3A LBD differential scanning fluorimetry, Tm shift; 0% = protein alone, 100% = glycine-bound protein; Tm shift relative to glycine control, % at 25 µM; hit rate 2.5% among 340,000; AID 1259313;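 active means melting temperature shift of at least 10% of the positive control shift, at one fixed dose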
CHOP inhibitor – blocks CHOP induction under ER stress; CHO-K1 CHOP-promoter luciferase, tunicamycin-induced, 15-18 h; inhibition, % at 10 µM; hit rate 3.8% among 220,000;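 active means compounds that reduced the stress-induced luciferase reporter signal by more than about 70% of percent inhibition, limit read from the data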;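 further: 0% = tunicamycin plus vehicle and 100% = wells without tunicamycin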
* marks the source's active call; other numbers are inactive results. Rows were chosen to be rich in hits. Some 6.7% of all compounds tested hit in one or more screens of this group.

For NNC(=O)c1ccc(S(=O)(=O)N2CCc3ccccc32)cc1 the results were T cruzi inh -1.8, Beta cell apopt -2.1, CSC inhib -11.4, PREPL inh 4.7 and GRIN3A LBD mod 0.1.
Screening CN(c1ccccc1)c1ccc(/C=N/NC(=O)CC#N)cc1 returned T cruzi inh -0.6, Beta cell apopt -0.2, CSC inhib -16.0, PREPL inh 50.3*, GRIN3A LBD mod 3.8 and CHOP inhibitor 26.4.
For Cc1cccc(OCc2nnc(SCC(=O)N3c4ccccc4CCc4ccccc43)o2)c1 the results were T cruzi inh 29.8, Beta cell apopt 2.2, CSC inhib 22.1, PREPL inh 23.7, GRIN3A LBD mod -3.5 and CHOP inhibitor 55.1.
For CC(C)Cn1c(=O)c2ccccc2n2c(CCC(=O)NCC3CCCO3)nnc12 (centres undefined) the results were T cruzi inh 1.2, Beta cell apopt -5.3, CSC inhib -3.0, PREPL inh 5.9 and GRIN3A LBD mod 1.7.
Screening O=C(c1ccc(-c2ccccc2)cc1)C1CCCN(C(=O)c2ccncc2)C1 (centres undefined) returned T cruzi inh 28.1, CSC inhib 21.5, PREPL inh 2.3, GRIN3A LBD mod -1.4 and CHOP inhibitor 25.6.
O=C(Nc1cc(Sc2ccccn2)cc([N+](=O)[O-])c1)c1ccc(Cl)cc1 was read as T cruzi inh 51.6, Beta cell apopt 75.3*, CSC inhib 45.5, PREPL inh 8.9, GRIN3A LBD mod -8.6 and CHOP inhibitor 39.0.
COc1ccccc1C(=O)NC(=S)Nc1ccc(NC(=O)c2cccs2)cc1 was read as T cruzi inh 18.4, Beta cell apopt 2.5, CSC inhib -3.0, PREPL inh -5.8, GRIN3A LBD mod 30.1* and CHOP inhibitor 37.8.
`O=C1N/C(=N\N=C\c2ccccn2)SC1Cc1cccc(SC(F)F)c1` (centres undefined) gave T cruzi inh 69.0*, Beta cell apopt 63.1, CSC inhib 111.2*, PREPL inh 22.5, GRIN3A LBD mod -5.3 and CHOP inhibitor 51.4.
`CC(=O)Nc1ccc(NC(=O)c2cc(-c3ccc(C)c(C)c3O)n[nH]2)cc1` gave T cruzi inh -7.7, Beta cell apopt 0.1, CSC inhib 28.8, PREPL inh 20.9 and GRIN3A LBD mod 39.0*.
Screening O=C1c2cccnc2Oc2ccc(Cl)cc2N1Cc1ccc(F)cc1 returned T cruzi inh -33.8, Beta cell apopt -0.3, CSC inhib -4.3, PREPL inh -7.1, GRIN3A LBD mod -0.2 and CHOP inhibitor 26.9.
CCOC(=O)c1c(NC(=S)N2CCN(C)CC2)sc(C)c1-c1ccccc1 was read as T cruzi inh 61.3*, Beta cell apopt 6.9, CSC inhib 29.3 and GRIN3A LBD mod 6.7.
COc1cc(NC(=O)[C@@H](NC(=O)N2CCn3c2nc2ccccc23)C(C)C)cc(OC)c1 was read as T cruzi inh 17.9, Beta cell apopt -5.3, CSC inhib -13.9, PREPL inh 20.0 and GRIN3A LBD mod -7.0.
For COc1ccc(/C=C2/SC(=O)N(CC(O)Cn3c4ccccc4c4ccccc43)C2=O)cc1 (centres undefined) the results were T cruzi inh 13.4, Beta cell apopt 2.2, CSC inhib 18.1, PREPL inh 13.0, GRIN3A LBD mod 12.8* and CHOP inhibitor 42.7.
Screening CSc1cccc(NC(=O)/C=C/c2ccc(Cl)cc2)c1 returned T cruzi inh -0.7, Beta cell apopt -7.8, CSC inhib 23.0, PREPL inh 7.5, GRIN3A LBD mod 17.4* and CHOP inhibitor 48.2.
CCCCNc1c(-c2ccc(OC)c(SC3CCCCC3)c2)nc2ccc(C)cn12 was read as PREPL inh 24.5 and GRIN3A LBD mod -15.2.
COc1ccc(NC(=O)C2CCN(S(=O)(=O)c3c(C)noc3C)CC2)cc1 was read as T cruzi inh 2.6, Beta cell apopt 3.0, CSC inhib -16.8, PREPL inh 2.0 and GRIN3A LBD mod 0.4.
For Cc1ccc(NC(=O)c2nc[nH]c2C(=O)NCCCCNC(=O)c2[nH]cnc2C(=O)Nc2ccc(C)cc2)cc1 the results were Beta cell apopt 14.6, PREPL inh -36.9 and GRIN3A LBD mod 13.4*.
For COc1ccc(CN2CC(COCc3ccccc3)Oc3ccccc3S2(=O)=O)cc1 (centres undefined) the results were GRIN3A LBD mod 1.2.
Screening O=C(NCc1ccc2c(c1)OCO2)c1ccc(Cl)c(S(=O)(=O)NCc2ccccc2)c1 returned T cruzi inh 3.8, Beta cell apopt 3.6, CSC inhib -3.2, PREPL inh -7.2, GRIN3A LBD mod -3.2 and CHOP inhibitor 37.3.
CCOC(=O)CSc1nc2ccc(N3CCOCC3)cc2c(=O)n1Cc1ccc2c(c1)OCO2 was read as T cruzi inh 26.8, Beta cell apopt 1.2, CSC inhib 12.1, PREPL inh 52.1* and CHOP inhibitor 38.9.
`Cc1cc(O)c(C=O)c2c1C(=O)Oc1c(CO)c(O)c3c(c1O2)C(O)OC3=O` (centres undefined) gave Beta cell apopt -5.0, CSC inhib 4.1, PREPL inh 44.8*, GRIN3A LBD mod 0.8 and CHOP inhibitor 14.0.
For CN(CCOc1ccc(Cl)cc1)C(=O)CNS(=O)(=O)c1ccc(N(C)C)c([N+](=O)[O-])c1 the results were GRIN3A LBD mod -9.2.
Screening CC(=O)c1ccc(NC(=O)N[C@@H](CC(C)C)C(=O)O)cc1 returned T cruzi inh -8.5, Beta cell apopt 3.9, CSC inhib 34.5, PREPL inh 7.3, GRIN3A LBD mod 2.9 and CHOP inhibitor 72.3*.
CCc1ccc(-n2c(C)cc(/C=N/NC(=O)c3ccncc3)c2C)cc1 was read as T cruzi inh 26.9, Beta cell apopt 106.4*, CSC inhib -0.2, PREPL inh 16.3, GRIN3A LBD mod -1.8 and CHOP inhibitor -13.2.
Screening Cc1ccc(O)c(-c2cc(C(=O)NCc3ccc4c(c3)OCO4)[nH]n2)c1 returned T cruzi inh 4.5, Beta cell apopt -17.3, CSC inhib 11.1, PREPL inh 10.0, GRIN3A LBD mod -17.9 and CHOP inhibitor -1.9.
`Cc1ccc(C2(c3noc(CN(C)CC4CCCCO4)n3)CCCC2)cc1` (centres undefined) gave T cruzi inh 0.2, Beta cell apopt 1.7, CSC inhib -7.3, PREPL inh -12.5, GRIN3A LBD mod -1.0 and CHOP inhibitor 62.3.
For CCOC(=O)c1sc2nc(C(C)C)c3c(c2c1N)CC(C)(C)OC3 the results were T cruzi inh 6.7, Beta cell apopt -4.8, CSC inhib 5.7, PREPL inh -0.9, GRIN3A LBD mod 1.2 and CHOP inhibitor 70.2*.
Cc1cccc(-c2cc3nc4c(c(NCc5ccco5)n3n2)CCCC4)c1 was read as T cruzi inh 48.5, Beta cell apopt 33.2, CSC inhib 116.8*, PREPL inh 27.8, GRIN3A LBD mod 0.7 and CHOP inhibitor -27.2.
